{
  "source": "PubChem BioAssay AID493235",
  "about": "(Broad Institute, 2011)",
  "note": "Several values for one entry are separate records, joined by “and”; a condition that tells them apart may be missing. Identical values can stand only once. Records with an inconclusive call do not appear. Activity calls are given as the source filed them.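 How the source made its calls: active means fitted dose curve passes 500% activation at or below the top valid tested dose; inconclusive means no clear call, values can overlap the other calls; inactive means the rest, opposite-direction activity included.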",
  "data": [
    {"system": "not listed separately", "assay": "HIF pathway activators in HRE-luciferase reporter, dose response, cell-based, U2OS, luminescence, dry powder, set 7 (AID 493235)", "settings": "U2OS HRE-luciferase reporter, luminescence; at 38 µM (top of the series)", "outline": "(§1)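 Test system – human U2OS osteosarcoma cells stably expressing 3×HRE-driven luciferase reporter · Quantity – 6,000 cells/well · Medium – DMEM without phenol red, with 10% fetal bovine serum · Compound – 8 concentrations, 3-fold steps · Times – cells grown 24 h before dosing, compound exposure 24 h at 37 °C · Detection – luminescence with Steady-Glo luciferase reagent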", "values": [
      {"compound": "Cn1c(NC(=O)c2cc(-c3ccccc3)on2)nc2ccccc21", "activation": "-0.753% (inactive)"},
      {"compound": "N#CC1(c2ccccc2)CCN(Cc2ccc(O)c3ncccc23)CC1", "activation": "368% (inactive)"},
      {"compound": "O=C(NCCCO)c1cc(-c2ccccc2)on1", "activation": "400% (inactive)"},
      {"compound": "O=C(Nc1ncc(-c2ccccc2)o1)c1cc(-c2ccccc2)on1", "activation": "14.8% (inactive)"},
      {"compound": "O=C(Nc1nc2ccccc2s1)c1cc(-c2ccccc2)on1", "activation": "4.65% (inactive)"},
      {"compound": "O=C(c1cc(-c2ccccc2)on1)N1CCC(N2CCCC2)CC1", "activation": "5.02% (inactive)"},
      {"compound": "Oc1ccc(CN2CCc3ccccc3C2)c2cccnc12", "activation": "263% (inactive)"},
      {"compound": "CN(C)CCNC(=O)c1cc(-c2ccccc2)on1", "activation": "29.6% (inactive)"},
      {"compound": "O=C(Nc1cnc2ccccc2c1)c1cc(-c2ccccc2)on1", "activation": "28.8% (inactive)"},
      {"compound": "O=C(c1cc(-c2ccccc2)on1)N1CCC(N2CCOCC2)CC1", "activation": "8.48% (inactive)"},
      {"compound": "O=C(Nc1nc(-c2ccccc2)cs1)c1cc(-c2ccccc2)on1", "activation": "-17.1% (inactive)"},
      {"compound": "Cc1ccccc1CNC(=O)c1cc(-c2ccccc2)on1", "activation": "22.9% (inactive)"},
      {"compound": "CC1CN(Cc2ccc(O)c3ncccc23)CC(C)O1", "note": "(stereo unspecified)", "activation": "95.7% (inactive)"},
      {"compound": "O=C(c1cc(-c2ccccc2)on1)N1CCN(c2ccncc2)CC1", "activation": "-14.8% (inactive)"},
      {"compound": "OCC1CCN(Cc2ccc(O)c3ncccc23)CC1", "activation": "480% (inactive)"},
      {"compound": "O=C(Nc1nnc(-c2ccccc2)s1)c1cc(-c2ccccc2)on1", "activation": "-7.41% (inactive)"},
      {"compound": "Cc1cccc(NC(=O)c2cc(-c3ccccc3)on2)n1", "activation": "29.2% (inactive)"},
      {"compound": "O=C(NC1CCc2ccccc2C1)c1cc(-c2ccccc2)on1", "note": "(stereo unspecified)", "activation": "5.28% (inactive)"},
      {"compound": "CN1CCN(C(=O)c2cc(-c3ccccc3)on2)CC1", "activation": "2.48% (inactive)"},
      {"compound": "O=C(Nc1ccc2ccccc2n1)c1cc(-c2ccccc2)on1", "activation": "12.3% (inactive)"},
      {"compound": "Cn1c(-c2ccccc2)cnc1NC(=O)c1cc(-c2ccccc2)on1", "activation": "9.12% (inactive)"},
      {"compound": "O=C(NCc1ccccc1)c1cc(-c2ccccc2)on1", "activation": "50.8% (inactive)"},
      {"compound": "Cc1cccc(CNC(=O)c2cc(-c3ccccc3)on2)c1", "activation": "1.59% (inactive)"},
      {"compound": "Cc1ccc(NC(=O)c2cc(-c3ccccc3)on2)cn1", "activation": "-7.72% (inactive)"},
      {"compound": "O=C(Nc1cn2ccccc2n1)c1cc(-c2ccccc2)on1", "activation": "31.3% (inactive)"},
      {"compound": "CC(C)(C)OC(=O)N1CCN(Cc2ccc(O)c3ncccc23)CC1", "activation": "271% (inactive)"},
      {"compound": "O=C(Nc1ncc2ccccc2n1)c1cc(-c2ccccc2)on1", "activation": "104% (inactive)"}
    ]},
    {"system": "U2OS HRE-luciferase reporter, luminescence", "assay": "HIF pathway activators in HRE-luciferase reporter, dose response, cell-based, U2OS, luminescence, dry powder, set 7 (AID 493235)", "settings": "not given", "outline": "as §1", "values": [
      {"compound": "COc1cccc(CNc2nc(-c3ccccn3)nnc2-c2ccccc2)c1", "AC500": "2.07 µM"},
      {"compound": "COc1ccc(CNc2nc(-c3ccccn3)nnc2-c2ccccc2)cc1", "AC500": "2.59 µM"},
      {"compound": "c1ccc(-c2nnc(-c3ccccn3)nc2Nc2nc3ccccc3s2)cc1", "AC500": "5.89 µM"},
      {"compound": "Oc1ccc(CN2CCC(Cc3ccccc3)CC2)c2cccnc12", "AC500": "20.1 µM"},
      {"compound": "O=C(NCCCN1CCOCC1)c1cc(-c2ccccc2)on1", "AC500": "11.3 µM"},
      {"compound": "COc1ccccc1N1CCN(Cc2ccc(O)c3ncccc23)CC1", "AC500": "26.5 µM"},
      {"compound": "c1ccc(-c2nnc(-c3ccccn3)nc2NCCCN2CCOCC2)cc1", "AC500": "10.2 µM"},
      {"compound": "Clc1cccc(CNc2nc(-c3ccccn3)nnc2-c2ccccc2)c1", "AC500": "1.84 µM"},
      {"compound": "c1ccc(-c2nnc(-c3ccccn3)nc2NCC2CCOCC2)cc1", "AC500": "14.2 µM"},
      {"compound": "O=C(NCCN1CCOCC1)c1cc(-c2ccccc2)on1", "AC500": "14.2 µM"},
      {"compound": "c1ccc(CCNc2nc(-c3ccccn3)nnc2-c2ccccc2)cc1", "AC500": "2.81 µM"},
      {"compound": "C[C@@H](Nc1nc(-c2ccccn2)nnc1-c1ccccc1)C1CCCCC1", "AC500": "4.02 µM"},
      {"compound": "c1ccc(-c2nnc(-c3ccccn3)nc2NCCN2CCOCC2)cc1", "AC500": "9.37 µM"},
      {"compound": "OCCCNc1nc(-c2ccccn2)nnc1-c1ccccc1", "AC500": "16.8 µM"},
      {"compound": "Oc1ccc(CN2CCc3ccccc3C2)c2cccnc12", "AC500": "3.21 µM"},
      {"compound": "CC(C)(C)CCNc1nc(-c2ccccn2)nnc1-c1ccccc1", "AC500": "2.2 µM and 1.47 µM"},
      {"compound": "Cc1ccc(CNc2nc(-c3ccccn3)nnc2-c2ccccc2)cc1C", "AC500": "1.31 µM"},
      {"compound": "O=C(NCC1CC1)c1cc(-c2ccccc2)on1", "AC500": "10 µM"},
      {"compound": "c1ccc(-c2csc(Nc3nc(-c4ccccn4)nnc3-c3ccccc3)n2)cc1", "AC500": "2.01 µM"},
      {"compound": "Oc1ccc(CN2CCC3CCCCC3C2)c2cccnc12", "note": "(stereo unspecified)", "AC500": "11.1 µM"},
      {"compound": "c1ccc(-c2cnc(Nc3nc(-c4ccccn4)nnc3-c3ccccc3)s2)cc1", "AC500": "6.49 µM"},
      {"compound": "Oc1ccc(CNC2Cc3ccccc3C2)c2cccnc12", "AC500": "28.6 µM"},
      {"compound": "c1ccc(-c2nnc(-c3ccccn3)nc2N2CCN(c3ccncc3)CC2)cc1", "AC500": "9.6 µM"},
      {"compound": "O=C(NCCCCO)c1cc(-c2ccccc2)on1", "AC500": "2.82 µM"},
      {"compound": "CN1CCN(c2nc(-c3ccccn3)nnc2-c2ccccc2)CC1", "AC500": "12.1 µM"},
      {"compound": "Cc1cccc(CNc2nc(-c3ccccn3)nnc2-c2ccccc2)c1", "AC500": "4.08 µM"},
      {"compound": "c1ccc(-c2nnc(-c3ccccn3)nc2NCC2CC2)cc1", "AC500": "8.75 µM"},
      {"compound": "c1ccc(-c2nnc(-c3ccccn3)nc2Nc2cnc3ccccc3n2)cc1", "AC500": "6.2 µM"},
      {"compound": "CCCCNC(=O)c1cc(-c2ccccc2)on1", "AC500": "9.47 µM"},
      {"compound": "c1ccc(-c2nnc(-c3ccccn3)nc2N2CCC(N3CCOCC3)CC2)cc1", "AC500": "4.84 µM"},
      {"compound": "c1ccc(-c2nnc(-c3ccccn3)nc2NCC2CCCCC2)cc1", "AC500": "2.17 µM"},
      {"compound": "C[C@@H](Nc1nc(-c2ccccn2)nnc1-c1ccccc1)c1ccccc1", "AC500": "3.92 µM"},
      {"compound": "CC(Nc1nc(-c2ccccn2)nnc1-c1ccccc1)c1ccccc1", "note": "(stereo unspecified)", "AC500": "2.97 µM"},
      {"compound": "OCC1CCN(c2nc(-c3ccccn3)nnc2-c2ccccc2)CC1", "AC500": "21.7 µM"},
      {"compound": "c1ccc(-c2nnc(-c3ccccn3)nc2NCCc2ccccn2)cc1", "AC500": "10.3 µM"},
      {"compound": "O=C(NCCCn1ccnc1)c1cc(-c2ccccc2)on1", "AC500": "5.75 µM"},
      {"compound": "C[C@H](Nc1nc(-c2ccccn2)nnc1-c1ccccc1)C1CCCCC1", "AC500": "2.99 µM"},
      {"compound": "Cc1ccc(Nc2nc(-c3ccccn3)nnc2-c2ccccc2)cn1", "AC500": "11.2 µM"},
      {"compound": "CN(C)c1nc(-c2ccccn2)nnc1-c1ccccc1", "AC500": "14.2 µM"},
      {"compound": "c1ccc(-c2nnc(-c3ccccn3)nc2NCc2cccnc2)cc1", "AC500": "15.3 µM"},
      {"compound": "c1ccc(-c2nnc(Nc3nc(-c4ccccn4)nnc3-c3ccccc3)s2)cc1", "AC500": "2.99 µM"},
      {"compound": "c1ccc(CNc2nc(-c3ccccn3)nnc2-c2ccccc2)cc1", "AC500": "5.52 µM"},
      {"compound": "CC(C)(C)CCNC(=O)c1cc(-c2ccccc2)on1", "AC500": "35.8 µM"},
      {"compound": "CC(C)(C)c1ccc(CNc2nc(-c3ccccn3)nnc2-c2ccccc2)cc1", "AC500": "1.33 µM"},
      {"compound": "Cc1ccc(CNc2nc(-c3ccccn3)nnc2-c2ccccc2)cc1", "AC500": "4.35 µM"},
      {"compound": "c1ccc(-c2cccc(CNc3nc(-c4ccccn4)nnc3-c3ccccc3)c2)cc1", "AC500": "3.39 µM"},
      {"compound": "Cn1c(-c2ccccc2)cnc1Nc1nc(-c2ccccn2)nnc1-c1ccccc1", "AC500": "9.16 µM"},
      {"compound": "C=CCNc1nc(-c2ccccn2)nnc1-c1ccccc1", "AC500": "9.45 µM"},
      {"compound": "Cc1cccc(Nc2nc(-c3ccccn3)nnc2-c2ccccc2)n1", "AC500": "10.7 µM"},
      {"compound": "c1ccc(-c2nnc(-c3ccccn3)nc2NCc2ccccn2)cc1", "AC500": "20.5 µM"},
      {"compound": "Cc1ccccc1CNc1nc(-c2ccccn2)nnc1-c1ccccc1", "AC500": "2.82 µM"},
      {"compound": "c1ccc(-c2nnc(-c3ccccn3)nc2N2CCC(C3CCCCC3)C2)cc1", "note": "(stereo unspecified)", "AC500": "4.37 µM"},
      {"compound": "c1ccc(-c2ccc(CNc3nc(-c4ccccn4)nnc3-c3ccccc3)cc2)cc1", "AC500": "0.71 µM"},
      {"compound": "c1ccc(-c2nnc(-c3ccccn3)nc2N2CCC(c3ccccc3)C2)cc1", "note": "(stereo unspecified)", "AC500": "1.72 µM"}
    ]}
  ]
}
